Screens from PubChem BioAssay.
ABCG2 block: blocks JC-1 efflux by human ABCG2 transporter. IgMXP3 cells, flow cytometry. inhibition, % at 6.6 µM. actives 0.1% (n = 190,000);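 active = inhibition above 80%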
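test system = two drug-resistant human cell lines, ABCG2 and ABCB1 | amount = 3 million cells/mL final, two lines in 1:1 ratio | reagent = JC-1 transporter substrate | doses = one concentration, 6.6 µM final | incubation = 10 min at 25 °C | signal = flow cytometric JC-1 green MFI at 530 nm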
Lmaj promast: Leishmania major promastigote growth inhibition. actives 9% (n = 200,000). inhibition, % at 10 µM. Leishmania major promastigotes, resazurin fluorescence viability; in the data active = inhibition above about 50%;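 also: promastigotes grown with compound for 44 hours at 28 °C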
RAM inhibit: yeast RAM network inhibition; S. cerevisiae dse1pr::URA3 reporter, 5-FOA growth OD615, 2 d; analog-sensitive cbk1-as2 kinase mutant strain; inhibition, % at 50 µM; actives 1.8% (n = 190,000); AID 868;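 active = inhibition above a set limit, 3 SD over mean compound inhibition, cut at about 8.4% in these data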;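 also: inhibition rescues growth on 5-FOA so higher OD means more RAM inhibition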
ABCB1 inh: human ABCB1 inhibition, ABCG2 as counter-screen | P08183 | CCRF-Adr cells, JC-1 efflux, flow cytometry | inhibition, % at 6.6 µM | actives 0.067% (n = 190,000) | AID 1326; in the data active = inhibition above about 40%;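 also: higher value means more JC-1 retained so stronger ABCB1 efflux block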
Target sequence (P08183 whole entry, looked up): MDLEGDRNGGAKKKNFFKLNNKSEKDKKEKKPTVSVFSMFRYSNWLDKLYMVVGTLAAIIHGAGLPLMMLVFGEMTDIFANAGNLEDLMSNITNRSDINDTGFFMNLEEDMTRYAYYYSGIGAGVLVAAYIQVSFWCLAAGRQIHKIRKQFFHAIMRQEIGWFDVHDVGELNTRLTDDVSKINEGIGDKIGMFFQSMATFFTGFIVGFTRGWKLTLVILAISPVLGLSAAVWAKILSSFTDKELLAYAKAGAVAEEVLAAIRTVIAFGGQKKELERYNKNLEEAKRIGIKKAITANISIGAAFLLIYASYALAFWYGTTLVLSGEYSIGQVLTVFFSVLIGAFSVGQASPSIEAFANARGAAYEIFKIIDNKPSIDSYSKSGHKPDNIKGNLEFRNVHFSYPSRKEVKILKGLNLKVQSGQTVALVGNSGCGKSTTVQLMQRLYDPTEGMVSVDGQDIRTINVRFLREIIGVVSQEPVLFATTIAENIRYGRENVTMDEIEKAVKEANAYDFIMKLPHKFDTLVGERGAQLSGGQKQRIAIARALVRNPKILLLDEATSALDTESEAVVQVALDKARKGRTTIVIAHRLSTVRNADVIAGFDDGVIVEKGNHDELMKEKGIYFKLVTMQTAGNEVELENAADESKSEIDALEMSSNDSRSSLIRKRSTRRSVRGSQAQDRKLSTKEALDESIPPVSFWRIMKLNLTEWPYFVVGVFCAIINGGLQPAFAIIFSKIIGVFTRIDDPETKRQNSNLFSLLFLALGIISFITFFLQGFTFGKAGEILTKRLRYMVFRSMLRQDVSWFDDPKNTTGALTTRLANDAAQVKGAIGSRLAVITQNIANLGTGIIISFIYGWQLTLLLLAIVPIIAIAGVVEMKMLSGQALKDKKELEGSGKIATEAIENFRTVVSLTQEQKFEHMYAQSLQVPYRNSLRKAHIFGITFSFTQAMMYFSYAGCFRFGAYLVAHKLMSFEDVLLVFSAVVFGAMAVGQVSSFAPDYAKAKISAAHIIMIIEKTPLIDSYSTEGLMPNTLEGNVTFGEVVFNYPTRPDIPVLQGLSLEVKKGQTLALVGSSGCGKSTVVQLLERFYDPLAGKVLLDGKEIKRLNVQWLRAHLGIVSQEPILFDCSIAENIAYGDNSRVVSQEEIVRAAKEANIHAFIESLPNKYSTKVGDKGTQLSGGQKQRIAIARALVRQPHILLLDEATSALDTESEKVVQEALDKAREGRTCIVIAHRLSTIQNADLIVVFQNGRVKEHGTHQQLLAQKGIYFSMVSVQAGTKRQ
WT yeast gro inh: growth inhibition of WT yeast, mitochondrial fusion screen; mitochondrial fusion phenotypic screen, WT strain; inhibition, % at 10 µM; actives 2.1% (n = 190,000); AID 1362; in the data active = inhibition above about 58%; tested in S. cerevisiae
Lmaj promast 1uM: blocks Leishmania major promastigote growth at 1 uM, repeat screen. L. major promastigote growth, resazurin fluorescence, 48 h. inhibition, % at 1 µM. actives 13% (n = 1,100). shares compounds with Lmaj promast;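 active = inhibition above about 50% in both repeat tests, limit read from the data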
Hits are given with their value. Compounds with a hit are over-represented: about 12% of the library has one in this group of screens.

Results for CCOC(=O)C1C(=O)C(C(C)=O)C(=O)CC1CC(C)SCC (stereo not drawn) ?
ABCG2 block: inactive; Lmaj promast: inactive; RAM inhibit: inactive; ABCB1 inh: inactive; WT yeast gro inh: inactive

What do the screens show for `S=C(Nc1ccc(Cc2ccncc2)cc1)Nc1cccc(Cl)c1`?
ABCG2 block: inactive; Lmaj promast: inactive; RAM inhibit: inactive; ABCB1 inh: inactive; WT yeast gro inh: inactive

What do the screens show for `O=C(/C=C\c1ccc(-c2cccc([N+](=O)[O-])c2)o1)N1CCOCC1`?
ABCG2 block: inactive; Lmaj promast: inactive; RAM inhibit: inactive; ABCB1 inh: inactive; WT yeast gro inh: inactive

What do the screens show for `Cc1cc(C)n(S(=O)(=O)c2cc(C(=O)O)c(Cl)cc2Cl)n1`?
Lmaj promast: inactive

What do the screens show for `CC(C)(C)/C(O)=C/c1nc2ccccc2oc1=O`?
ABCG2 block: inactive; Lmaj promast: inactive; RAM inhibit: inactive; ABCB1 inh: inactive; WT yeast gro inh: inactive

How did Cc1ccc(C(C[N+](=O)[O-])n2nc(C)cc2C)cc1 (stereo not drawn) do in these assays?
ABCG2 block: inactive; Lmaj promast: 100; RAM inhibit: inactive; ABCB1 inh: inactive; WT yeast gro inh: inactive; Lmaj promast 1uM: inactive

How did O=[N+]([O-])c1cc(Br)cc(/C=N/n2cnnc2)c1O do in these assays?
ABCG2 block: inactive; Lmaj promast: inactive; RAM inhibit: inactive; ABCB1 inh: inactive; WT yeast gro inh: inactive

How did Cc1ccc(N(C(=O)C2CCCC2)C2C=CS(=O)(=O)C2)cc1C (stereo not drawn) do in these assays?
ABCG2 block: inactive; Lmaj promast: 56; RAM inhibit: inactive; ABCB1 inh: inactive; WT yeast gro inh: inactive; Lmaj promast 1uM: inactive

Results for COc1cc(/C=C/c2ccc3cccc([N+](=O)[O-])c3n2)ccc1OCC#N ?
ABCG2 block: inactive; Lmaj promast: inactive; RAM inhibit: inactive; ABCB1 inh: inactive; WT yeast gro inh: inactive

Results for c1ccc(CN2CCN(C3=Nc4cccc5cccc3c45)CC2)cc1 ?
ABCG2 block: inactive; Lmaj promast: 98; RAM inhibit: inactive; ABCB1 inh: inactive; WT yeast gro inh: inactive; Lmaj promast 1uM: inactive

Results for Cc1ccc(-c2cc(C(F)F)nc(NCc3cccnc3)n2)cc1 ?
ABCG2 block: inactive; Lmaj promast: 57; RAM inhibit: inactive; ABCB1 inh: inactive; WT yeast gro inh: inactive; Lmaj promast 1uM: inactive

What do the screens show for `Clc1ccccc1N=C1NN=C(c2cccs2)CS1`?
ABCG2 block: inactive; Lmaj promast: inactive; RAM inhibit: inactive; ABCB1 inh: inactive; WT yeast gro inh: inactive

How did C=CCN1C2CCCC1CC(NC(=O)Nc1cccc(C(C)=O)c1)C2 (stereo not drawn) do in these assays?
ABCG2 block: inactive; Lmaj promast: inactive; RAM inhibit: inactive; ABCB1 inh: inactive; WT yeast gro inh: inactive

Results for Cc1ccccc1Cn1nnc(C(=O)Nc2cccc(C)c2C)c1N ?
ABCG2 block: inactive; Lmaj promast: 95; RAM inhibit: inactive; ABCB1 inh: inactive; WT yeast gro inh: inactive; Lmaj promast 1uM: inactive

How did Cc1c(C(=O)NN)nc2ccccn12 do in these assays?
ABCG2 block: inactive; Lmaj promast: inactive; RAM inhibit: inactive; ABCB1 inh: inactive; WT yeast gro inh: inactive

How did CCOC(=O)C1=NN(C(C)=O)C2(CC(=O)N(c3cccc(C)c3)C2=O)C1 (stereo not drawn) do in these assays?
ABCG2 block: inactive; Lmaj promast: inactive; RAM inhibit: inactive; ABCB1 inh: inactive; WT yeast gro inh: inactive

How did CCOC(=O)C1(C)NC(c2ccco2)C2C(=O)N(C)C(=O)C21 (stereo not drawn) do in these assays?
ABCG2 block: inactive; Lmaj promast: inactive; RAM inhibit: inactive; ABCB1 inh: inactive; WT yeast gro inh: inactive

Results for CCOC(=O)c1cc2oc(C(c3nnnn3C3CCCCC3)N3CCOCC3)cc2[nH]1 (stereo not drawn) ?
ABCG2 block: inactive; Lmaj promast: 82; RAM inhibit: inactive; ABCB1 inh: inactive; WT yeast gro inh: inactive; Lmaj promast 1uM: inactive

How did Cc1ccc(NNC(=O)C(O)(c2cccc(C(F)(F)F)c2)c2cccc(C(F)(F)F)c2)cc1 do in these assays?
ABCG2 block: inactive; Lmaj promast: 70; RAM inhibit: inactive; ABCB1 inh: inactive; WT yeast gro inh: 83; Lmaj promast 1uM: inactive

Results for O=C1C=C(NCCOC23CC4CC(CC(C4)C2)C3)C2(CCCCC2)O1 ?
ABCG2 block: inactive; Lmaj promast: 86; RAM inhibit: inactive; ABCB1 inh: inactive; WT yeast gro inh: inactive; Lmaj promast 1uM: inactive

Results for c1ccc(CNc2nc(-c3cccs3)nc3ccccc23)cc1 ?
ABCG2 block: inactive; Lmaj promast: 99; RAM inhibit: inactive; ABCB1 inh: inactive; WT yeast gro inh: 71; Lmaj promast 1uM: 59

Results for CCOC1(OCC)C(c2ccc(N)cc2)C(C#N)(C#N)C1(OCC)OCC (stereo not drawn) ?
ABCG2 block: inactive; Lmaj promast: 63; RAM inhibit: inactive; ABCB1 inh: inactive; WT yeast gro inh: inactive; Lmaj promast 1uM: inactive

Results for CCOC(=O)c1sc(NC(=O)CN2CCCC2)c(C(=O)OCC)c1C ?
ABCG2 block: inactive; Lmaj promast: 93; RAM inhibit: inactive; ABCB1 inh: inactive; WT yeast gro inh: inactive; Lmaj promast 1uM: inactive

What do the screens show for `O=C(NC1CCCC1)C(c1ccc(F)cc1)N(Cc1ccc(Cl)cc1)C(=O)CCl` (stereo not drawn)?
ABCG2 block: inactive; Lmaj promast: 99; RAM inhibit: inactive; WT yeast gro inh: inactive; Lmaj promast 1uM: 51

Results for O=C1c2ccccc2C(=O)C12Cc1ccccc1N1CCN(c3ccccc3)CC12 (stereo not drawn) ?
ABCG2 block: inactive; Lmaj promast: 65; RAM inhibit: inactive; ABCB1 inh: inactive; WT yeast gro inh: inactive; Lmaj promast 1uM: 67

Results for CCOC(=O)c1nc2cc3n(c(C)c-2c1C)C(C)C(CC)=C3C (stereo not drawn) ?
Lmaj promast: 99; Lmaj promast 1uM: inactive

How did Cc1ccc(NC(=S)c2nc3ccccc3[nH]2)cc1 do in these assays?
ABCG2 block: inactive; Lmaj promast: 70; RAM inhibit: inactive; ABCB1 inh: inactive; WT yeast gro inh: inactive; Lmaj promast 1uM: inactive

What do the screens show for `FC(F)(F)c1nc2ccccc2n2c(-c3ccc(Cl)cc3Cl)nnc12`?
ABCG2 block: inactive; Lmaj promast: inactive; RAM inhibit: inactive; ABCB1 inh: inactive; WT yeast gro inh: inactive

Results for O=[N+]([O-])c1ccc(N/N=C/c2c[nH]c3ccccc23)cc1 ?
ABCG2 block: inactive; Lmaj promast: 98; RAM inhibit: inactive; ABCB1 inh: inactive; WT yeast gro inh: 87; Lmaj promast 1uM: inactive

What do the screens show for `O=C(OCc1nc2ccc(Cl)cc2n1CCO)c1ccccc1`?
ABCG2 block: inactive; Lmaj promast: inactive; RAM inhibit: inactive; ABCB1 inh: inactive; WT yeast gro inh: inactive

What do the screens show for `O=C(COC(=O)CC12CC3CC(CC(Br)(C3)C1)C2)NC(=O)NCc1ccco1`?
ABCG2 block: inactive; Lmaj promast: inactive; RAM inhibit: inactive; ABCB1 inh: inactive; WT yeast gro inh: inactive
